Experimental data from ChEMBL document CHEMBL1143936, “Role of benzimidazole (Bid) in the delta-opioid agonist pseudopeptide H-Dmt-Tic-NH-CH(2)-Bid (UFP-502)” (Bioorg Med Chem, 2008).
pIC50, pKi: −log10 of the molar value.

Legend:
Mu-type opioid receptor [1] = target: Mu-type opioid receptor (Cavia porcellus, UniProt P97266); assay: Agonist activity at mu opioid receptor assessed as inhibition of electrically-stimulated Hartley guinea pig contraction; format: functional, Hartely
Procedure, shortened: (§1)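 Isolated tissues in organ baths of balanced physiological salt buffer, pH 7.5. δ: single mouse vas deferens. μ: 2–3 cm myenteric plexus–longitudinal muscle strips from the small intestine of male Hartley guinea pigs. Read-out was inhibition of electrically evoked contraction; IC50 from dose–response curves, mean ± SE of separate assays. Internal standards were DPDPE (vas deferens) and PL-017 (ileum).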

[2] = target: T1, Delta-type opioid receptor (Mus musculus, UniProt P32300); assay: Agonist activity at delta opioid receptor assessed as inhibition of electrically-stimulated mouse vas deferens contraction; format: functional, tissue-based; procedure, shortened: as §1
Mu-type opioid receptor [3] = target: Mu-type opioid receptor (Rattus norvegicus, UniProt P33535); assay: Binding affinity to mu opioid receptor in Sprague-Dawley rat brain membrane; format: cell membranes
Procedure, shortened: (§2)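 Competition binding at equilibrium (2.5 h, 23 °C) on brain P2 synaptosomal membranes from Sprague-Dawley rats. Membranes were preincubated to strip endogenous opioid peptides and stored at −80 °C in buffered 20% glycerol. Filtration used GFC filters pre-soaked in 0.1% polyethylenimine, washed three times with ice-cold buffered BSA. Five to eight doses were run in duplicate, 3–5 independent membrane preparations each. Ki by Cheng–Prusoff, mean ± SE.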

[4] = target: Delta-type opioid receptor (Rattus norvegicus, UniProt P33533); assay: Binding affinity to delta opioid receptor in Sprague-Dawley rat brain membrane; format: cell membranes; procedure, shortened: as §2
Rattus norvegicus [5] = organism: Rattus norvegicus; assay: Selectivity ratio of rat delta opioid receptor to rat mu opioid receptor
Procedure, shortened: (§3)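 Ratio of the Ki values for δ and μ sites, both from the same rat brain synaptosome competition binding assay (2.5 h, 23 °C; Cheng–Prusoff Ki).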

Rattus norvegicus [6] = organism: Rattus norvegicus; assay: Selectivity ratio of Sprague-Dawley rat mu opioid receptor to Sprague-Dawley rat delta opioid receptor; procedure, shortened: as §3
[7] = target: T1, Delta-type opioid receptor; assay: Antagonist activity at delta opioid receptor assessed as DPDPE-stimulated mouse vas deferens contraction; format: functional, tissue-based; conditions: read-out: pA2 (converted)
Procedure, shortened: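 Mouse vas deferens in an organ bath with physiological salt buffer, pH 7.5, electrically stimulated. Antagonism was measured against the δ agonist DPDPE and expressed as pA2 from a Schild plot.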

Sequence of Mu-type opioid receptor (Rattus norvegicus, UniProt P33535) (P33535 whole entry): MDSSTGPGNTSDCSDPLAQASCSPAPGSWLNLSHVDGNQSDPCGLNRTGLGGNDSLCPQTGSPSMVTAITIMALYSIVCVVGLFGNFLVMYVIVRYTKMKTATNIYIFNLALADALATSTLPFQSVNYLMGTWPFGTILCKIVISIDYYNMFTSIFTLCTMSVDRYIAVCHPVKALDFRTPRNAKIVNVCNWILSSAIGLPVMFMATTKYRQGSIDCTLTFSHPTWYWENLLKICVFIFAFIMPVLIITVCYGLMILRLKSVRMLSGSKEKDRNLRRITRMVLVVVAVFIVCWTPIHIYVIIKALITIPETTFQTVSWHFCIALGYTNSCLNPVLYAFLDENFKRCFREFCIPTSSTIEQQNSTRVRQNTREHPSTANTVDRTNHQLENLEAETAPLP
Sequence of Mu-type opioid receptor (Cavia porcellus, UniProt P97266) (P97266 whole entry): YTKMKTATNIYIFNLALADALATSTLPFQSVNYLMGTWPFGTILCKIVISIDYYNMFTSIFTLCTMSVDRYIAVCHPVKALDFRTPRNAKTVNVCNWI
Sequence of Delta-type opioid receptor (Rattus norvegicus, UniProt P33533) (P33533 whole entry): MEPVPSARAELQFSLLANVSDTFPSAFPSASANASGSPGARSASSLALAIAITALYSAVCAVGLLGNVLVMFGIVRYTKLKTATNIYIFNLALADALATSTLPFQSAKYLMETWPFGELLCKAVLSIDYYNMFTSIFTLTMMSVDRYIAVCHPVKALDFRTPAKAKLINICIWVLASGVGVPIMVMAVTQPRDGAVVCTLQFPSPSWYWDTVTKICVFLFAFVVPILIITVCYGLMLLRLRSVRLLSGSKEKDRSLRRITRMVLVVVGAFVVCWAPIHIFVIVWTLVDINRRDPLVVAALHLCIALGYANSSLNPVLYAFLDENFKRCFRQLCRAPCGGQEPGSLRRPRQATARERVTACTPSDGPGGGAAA
T1 sequence (P32300 whole entry): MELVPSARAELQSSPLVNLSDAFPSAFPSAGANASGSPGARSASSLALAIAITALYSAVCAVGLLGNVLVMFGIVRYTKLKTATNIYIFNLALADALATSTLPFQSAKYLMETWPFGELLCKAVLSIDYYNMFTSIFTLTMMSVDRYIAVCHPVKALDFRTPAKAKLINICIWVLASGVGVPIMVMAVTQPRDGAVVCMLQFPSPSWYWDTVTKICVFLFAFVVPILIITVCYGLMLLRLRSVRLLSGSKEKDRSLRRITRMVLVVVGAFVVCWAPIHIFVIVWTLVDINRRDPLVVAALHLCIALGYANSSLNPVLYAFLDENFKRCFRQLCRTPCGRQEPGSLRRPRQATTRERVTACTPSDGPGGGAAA

SMILES | pIC50 (Mu-type opioid receptor [1]) | pIC50 [2] | pKi (Mu-type opioid receptor [3]) | pKi [4] | Ratio Ki (Rattus norvegicus [5]) | Ratio Ki (Rattus norvegicus [6]) | Kb [7] [nM]
Cc1cc(O)cc(C)c1C[C@H](N)C(=O)N1Cc2ccccc2C[C@H]1C(=O)NCC1Cc2ccccc2C1 | 7.55 | 6.89 | 9.80 | 9.70 | 1.2 | – | –
Cc1cc(O)cc(C)c1C[C@H](N)C(=O)N1Cc2ccccc2C[C@H]1C(=O)NCc1cc2ccccc2[nH]1 | 6.68 | – | 9.15 | 10.18 | – | 10.6 | 0.355
Cc1cc(O)cc(C)c1C[C@H](N)C(=O)N1Cc2ccccc2C[C@H]1C(=O)NCc1ncc[nH]1 | 6.95 | 8.44 | 8.93 | 9.94 | – | 10 | –
Cc1cc(O)cc(C)c1C[C@H](N)C(=O)N1Cc2ccccc2C[C@H]1C(=O)NCc1nc2ccccc2o1 | 6.77 | – | 8.85 | 9.55 | – | 5 | 0.38
Cc1cc(O)cc(C)c1C[C@H](N)C(=O)N1Cc2ccccc2C[C@H]1C(=O)NCc1nc2ccccc2[nH]1 | 7.45 | 9.03 | – | – | – | – | –
Cc1cc(O)cc(C)c1C[C@H](N)C(=O)N1Cc2ccccc2C[C@H]1C(=O)NCc1nc2ccccc2s1 | 6.89 | – | 8.97 | 9.84 | – | 7.3 | 0.427
Cc1cc(O)cc(C)c1C[C@H](N)C(=O)N1Cc2ccccc2C[C@H]1C(=O)NCc1nc(-c2ccccc2)c[nH]1 | 6.81 | – | 8.17 | 9.35 | – | 15 | 0.398
